Results from the EternaBench riboswitch data.

Tested on: MS2 coat protein
Experiment: apparent Kd, MS2 coat protein; higher = weaker binding; RNA-MaP array; FMN 200 µM where present
In short: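 Stalled E. coli RNA polymerase produced the designs on Illumina sequencing-chip clusters. SNAP-549-labelled MS2 coat protein was added from 0.7 or 1.5 nM, doubling to 3 µM, without and then with constant ligand, in 100 mM Tris-HCl pH 7.5, 80 mM KCl, 4 mM MgCl2, BSA, DTT, yeast tRNA and Tween-20. The apparent Kd is the median of filtered per-cluster fits of green signal normalised to red-channel RNA signal and control-cluster median Fmax.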

[1] = designed as: OFF switch for flavin mononucleotide, no ligand
[2] = ligand present: flavin mononucleotide, designed as: OFF switch for flavin mononucleotide
[3] = designed as: ON switch for flavin mononucleotide, no ligand
[4] = ligand present: flavin mononucleotide, designed as: ON switch for flavin mononucleotide

Row | Sequence | apparent Kd [1] [µM] | apparent Kd [2] [µM] | apparent Kd [3] [µM] | apparent Kd [4] [µM]
1 | CAGGUAGACUGAGGAUAUACAAUAAAGACCUAGUCUAUCUAGGUCAUCACAUGAGGAUCACCCAUGUAGAAGGCAGUCUGCCUG | 0.0185 | 0.0382 |  | 
2 | ACAUACAUUCGAGGAUAUCGGUGAACAAAUUAACGAGAAGGCGAAAUACUUUUUAAUCUUAUAAACAUGAGGAUCACCCAUGUA |  |  | 0.0199 | 0.0207
3 | GGAGCACAUGAAUACAUGAGGAUCACCCAUGUCGAAUGAUAUGAGGAUAUGGAUCGGAAAACGAUCUAGAAGGCAUAGUGCUCC |  |  | 0.0765 | 0.0102
4 | CUGGAAGUCGUAGGAUAUGGUGAUGUACAUGAGGAUCACCCAUGUCCGUCUUCUCUCACAAGAUGCCAGAAGGACGACUUCCGG |  |  | 0.625 | 0.101
5 | AGUACGUCAGGAUAUCUGAUGUCUAACUUCGGUUAGACAUCAGAGAAGGGACAUGAGGAUCACCCAUGUACUAG | 0.0387 | 0.0426 |  | 
6 | CGCUCUAUAUAUAAGGCAAGAAUCAGAAGGCGUUACAUGAGGAUCACCCAUGUUUUGUAUAGUAACGAGGAUAUGAUAUGAGCG | 0.0153 | 0.0151 |  | 
7 | CGCUGGAUCGAGAAGGCCAUGUGGGACGCGAGCAGUGAUGUUAGGACAUGGAGGAUAUCGAACAUGAGGAUCACCCAUGUAACC |  |  | 0.438 | 0.0255
8 | GUAGCUAUCGGAGGAUAUUCAUAAAACAUGAGGAUCACCCAUGUUAAAUUGGGAGAAGGCCGAUAGCUACAAGAGCGAAAGCUC |  |  | 0.00585 | 0.00476
9 | GUAUAUAUAUAAGGAUAUAAGUCUAGGACAUGAGGAUCACCCAUGUGUGUCUUAGAAGGUAUAUAUGUAAUACUGUUACAGUAA |  |  | 0.0648 | 0.0142
10 | GAGCGAAAGCUCAAUGUCGAUAGCAGAAGGGCAUGAAAACAUGAAAACACAUGAGGAUCACCCAUGUAGGAUAUGCUAUCGACU | 0.0106 | 0.0176 |  | 
11 | AAAUGCCUGUCGAUGCUCGACAUGAGGAUCACCCAUGUACAGCAGGAUAUGCGGAACUAACUCGUGCAGAAGGGCUGUACCUAA | 0.102 | 0.144 |  | 
12 | UUUAGUUGCGGGCAGGAUAUGUAUUAAAAUACAUGAGGAUCACCCAUGUGCGGGUAUAACACCCGACAGAAGGGCCAAUCGCGAC |  |  | 0.322 | 0.0333
13 | UGUAUACAUGAGGAUCACCCAUGUAAGGAUAUGCUUUAUUAUUAUUAUUAUUAUUAUUGCAGAAGGUACAUUAU | 0.0358 | 0.0359 |  | 
14 | CUGUACUGAGGAUAUACAUGAGGAUCACCCAUGUGUUCGAUACUAGUGAGGUCGAUUAGUAGAAGGCAGUACAG | 0.023 | 0.242 |  | 
15 | GCACUUUUAUUUUAACCGUUUCGAACAUGAGGAUCACCCAUGUAGGAUAUGCUAAAAGUUGUGAUGCAGAAGGACAUUAAGUGC | 0.00715 | 0.00729 |  | 
16 | UAAAUUAACAAGAAGGCUAACAUGAGGAUCACCCAUGUUGUACAUGGAUAUAGAGGAUAUUGCUAAUAUUUAUUUAUCAUAAUU | 0.0218 | 0.0173 |  | 
17 | GCCAUCACAUGAGGAUAUGCUCCCGUUUCGGGAGCAGAAGGCAUGUCAUAAGACAUGAGGAUCACCCAUGUAGUUAAGAUGGCA |  |  | 0.375 | 0.0133
18 | UGGAACGUGUCAGGAUAUACAUGAGGAUCACCCAUGUAUAGGAAAUAGGCAGGGUCUCUUGCAUAGUAGAAGGGACGCGAUUGC | 0.00658 | 0.00775 |  | 
19 | AUAUCCUAGAUAGGAUAUACUGAGGUUGAAUGGGUAGAAGGAUCGUUAGGGUAGACUACAUGAGGAUCACCCAUGUUGUUUAUU |  |  | 0.0431 | 0.0401
20 | GCACUUACGUUAGGAUAUGGAUCGGAAAACGAUCCAGAAGGAAUAUGGGAACAUGAGGAUCACCCAUGUUCCGCAGACAAGUGC |  |  | 0.0965 | 0.039
21 | UAGGUACAUGAGGAUCACCCAUGUGAGGAUAUAGUUGAAGAUUGCGAGAGGGAGAGGACUAGAAGGCACAGUGG | 0.0505 | 0.069 |  | 
22 | AGUUAAUAUCGAGGAUAUGUCUAGACACAUGAGGAUCACCCAUGUAUGUGUAUAGAAGGCGAUAUUAACAGCAUGUUACAUGCA |  |  | 0.0403 | 0.0167
23 | AUACCUUAUGAGAAGGCGAUCAUGAAACAUGAUCGAGGAUAUCAUGUAAACAUGAGGAUCACCCAUGUAUGGGUAUUAUGGUAA |  |  | 0.0265 | 0.0091
24 | CCGGAUAUGCAGGAUAUCGUAUCGGAAACGAUACGAGAAGGGUAUACAUGAGGAUCACCCAUGUGCCUUACCGG | 0.0197 | 0.0219 |  | 

Row | Sequence | apparent Kd [1] [µM] | apparent Kd [2] [µM] | apparent Kd [3] [µM] | apparent Kd [4] [µM]
25 | GGCCUACGAGGAUAUCGCUAGCGGGACAUGAGGAUCACCCAUGUGUCGGACCGCGUCAUGCGAGAAGGUGUAAUGA | 0.0176 | 0.0184 |  | 
26 | ACAAGGCAUGUAGGAUAUCCAUUGCGUCGCGAUGGAGAAGGACAACACACAUGAGGAUCACCCAUGUGGUCACCCAUGUCGUGU | 0.0513 | 0.169 |  | 
27 | AGACUGAAGCAAGGAUAUUGUAAGGUUAAUGUACAAGAAGGUGCUGUUUAUGUCUCUUAACAUGAGGAUCACCCAUGUUUUGAA |  |  | 0.0192 | 0.0192
28 | GUAGCUAGUACAGGAUAUUAGUGUGUGUAAUAUUGAGAAGGGUACAUGAGGAUCACCCAUGUGAUCAAUCACUGUUAAGGUUGC | 0.0804 | 0.064 |  | 
29 | GCCAUCGUAUGAGGAUAUGGCACCGAAACGGUGCCAGAAGGCAUGUCAAUCGACAUGAGGAUCACCCAUGUGUUAUCGAUGGCA |  |  | 0.305 | 0.0251
30 | UGGUACAUGGGAGGAUAUAGGUUGAUAACAUGAGGAUCACCCAUGUUAAAUAAGCCGAGAGGCUACUAGAAGGCCCAUGUACCU |  |  | 0.00473 | 0.00475
31 | AUAAGCUCGUCAGGAUAUGCGACACUGUUUCUGCAGUGUGGUAUGAUCACAUGAGGAUCACCCAUGUAGAAGGGACGAGCUUAU | 0.00666 | 0.0139 |  | 
32 | GAACUGAGGCAAAGCUUUAGUCGUACAUGAGGAUCACCCAUGUAGGAUAUGGUAGGCUUUGCUUACCAGAAGGACAGAGUGAUC | 0.102 | 0.139 |  | 
33 | GUGUACAGAGGAUAUACAUAAGCUAGGAAACUAGCAACUUCACAUGAGGAUCACCCAUGUAGAAGGCUGUACAC | 0.0139 | 0.0178 |  | 
34 | CGCUCAAUUCUUUAGGUUAGAAUCAGAAGGCGUAACAUGAGGAUCACCCAUGUAUAGACGUGUAACGAGGAUAUGAAUUGAGCG | 0.00564 | 0.00546 |  | 
35 | GGGAGUGGAGGGAAUAACAUGAGGAUCACCCAUGUAUGGGAGAGAAGGCAGGUCGGAGGGCGAUCUGAGGAUAUUUAGACUCCU |  |  | 0.0125 | 0.0103
36 | UUAAUUAACAAGAAGGCUAACAUGAGGAUCACCCAUGUUGUACAUGGAUAUAGAGGAUAUUGCUAAUAAUUAUUUAUCAUAAUU | 0.0256 | 0.019 |  | 
37 | AACUCGUCAGGAUAUGCGCGCAGUUGCUGCGCUUCGCCGUUGCAGAAGGGACAUGAGGAUCACCCAUGUAGGUC | 0.0358 | 0.0435 |  | 
38 | ACAGAGGCUGACAUGAGGAUCACCCAUGUUAGAUUGUUAUGUCAGGAUAUUAUCUCGCAACGAGAUAAGAAGGGACCCUCUGUG |  |  | 0.0375 | 0.00798
39 | AAGUAGACGGUGAGGAUAUAGGUCGAAUGACCGAUCUAGAAGGCACAUGAGGAUCACCCAUGUGGGUAACGUCG | 0.0178 | 0.0207 |  | 
40 | AUAAUUUUAUAUAUCAUAUAAAUCAGAAGGCAUAACAUGAGGAUCACCCAUGUAUAUUAUUGUUAUGAGGAUAUGAUUUCGUUA | 0.00912 | 0.0425 |  | 
41 | UAAAGACAUGAGGAUCACCCAUGUGAGGAUAUCGGAGAUAACGGAACAUCAAGUUCGGCGAGAAGGCACAGGAA | 0.0539 | 0.0581 |  | 
42 | AUUUUGUCAGGAUAUGAGUAGUAGGAUGAGAGUGCUACUACUUAGAAGGGACAUGAGGAUCACCCAUGUCUUCC | 0.0142 | 0.0167 |  | 
43 | ACAAGGCAUGUAGGAUAUCCAUUGCGUCGCGAUGGAGAAGGGCAACACACAUGAGGAUCACCCAUGUGGUCACCCAUGUCGUGU | 0.0558 | 0.0688 |  | 
44 | GCGUAUAUAUGUUUUAUUUAACAGUCAGAAGGUGAUAAUACGACAUGAGGAUCACCCAUGUAAUUCAAGGAUAUGAUCUUACGC |  |  | 0.117 | 0.0201
45 | GCCAGGGAUUCAGGAUAUAUUAGCCGAGGCCGAGUAGAAGGGAAAUCCUGACAUGAGGAUCACCCAUGUCGACCCGCCUUCCUC |  |  | 0.0205 | 0.0211
46 | CGCUACUACCAGAAGGACAUGAGGAUCACCCAUGUAGGAUAUGGGUUACACGUUCCUGUGAAUUGUAACGACGCUACGUAUGCG |  |  | 0.203 | 0.0134
47 | GCAGGAUAAGUGAGGAUAUACCUAUGGAUACAUAGGUAGAAGGUACAUGAGGAUCACCCAUGUUCCUCACCUGC | 0.00954 | 0.0101 |  | 
48 | GUCAUGUUAGGAUAUCAAACAUGUGACUUCGGUCACUGUCCUGAGAAGGAACAUGAGGAUCACCCAUGUUGGAC | 0.0178 | 0.0474 |  | 
